In ChEMBL document CHEMBL3351850, “Synthesis and anti-biofilm activities of dihydro-pyrrol-2-one derivatives on Pseudomonas aeruginosa” (Bioorg Med Chem Lett, 2015):
≈ marks a conversion by molar mass, not a printed value.

Legend:
[1] = test system: Pseudomonas aeruginosa; experiment: Antibacterial activity against Pseudomonas aeruginosa assessed as growth inhibition after 24 hrs by microplate reader analysis; assay type: functional, organism-based
Procedure, shortened: (§1)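 IC50 for growth and biofilm formation found by serial dilution to the concentration giving 50% inhibition.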

[2] = test system: Pseudomonas aeruginosa; experiment: Antibiofilm activity against Pseudomonas aeruginosa at 50 ug/ml after 24 hrs by microplate reader analysis; assay type: functional
[3] = test system: Pseudomonas aeruginosa; experiment: Antibacterial activity against Pseudomonas aeruginosa assessed as growth inhibition at 50 ug/ml after 24 hrs by microplate reader analysis; assay type: functional; conditions: read-out: GI
[4] = test system: Pseudomonas aeruginosa; experiment: Reduction of extracellular DNA in Pseudomonas aeruginosa biofilm after 48 hrs by UV-spectrophotometry; assay type: functional, organism-based
Procedure, shortened: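 eDNA measured as the change in absorbance of biofilm lysate at 260 nm versus untreated controls; mean ± standard deviation.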

[5] = test system: Pseudomonas aeruginosa; experiment: Inhibition of MDH in Pseudomonas aeruginosa biofilm after 48 hrs by UV-spectrophotometry
Procedure, shortened: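 MDH in biofilm read as the change in absorbance of the reaction mixture at 340 nm, relative to untreated controls; mean ± standard deviation.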

[6] = test system: Pseudomonas aeruginosa; experiment: Antibiofilm activity against Pseudomonas aeruginosa after 24 hrs by microplate reader analysis; assay type: functional, organism-based; procedure, shortened: as §1

| inhibition [5] | IC50 [6] | Compound | IC50 [1] | inhibition at 50 µg/mL [2] | inhibition of growth at 50 µg/mL [3] | Activity [4] |
| --- | --- | --- | --- | --- | --- | --- |
|  |  | CCOC(=O)C1=C(Nc2ccccc2)C(=O)N(c2ccccc2)C1C(=O)OCC (stereo not drawn) | 50 µg/mL (≈ 127 µM) | 35.5% | 50.4% |  |
|  |  | CCOC(=O)C1=C(Nc2cccc(C(=O)OCC)c2)C(=O)N(c2cccc(C(=O)OCC)c2)C1C(=O)OCC (stereo not drawn) |  | 42% | 15.4% |  |
| Dose-dependent effect |  | CC[C@H]1OC(=O)[C@H](C)[C@@H](O[C@H]2C[C@@](C)(OC)[C@@H](O)[C@H](C)O2)[C@H](C)[C@@H](O[C@@H]2O[C@H](C)C[C@H](N(C)C)[C@H]2O)[C@](C)(O)C[C@@H](C)C(=O)[C@H](C)[C@@H](O)[C@]1(C)O [ERYTHROMYCIN] | 33.2 µg/mL (≈ 45.2 µM) | 45.7% | 67.6% | Dose-dependent effect |
| Dose-dependent effect | 28.8 µg/mL (≈ 62.2 µM) | CCOC(=O)C1=C(Nc2cccc(Cl)c2)C(=O)N(c2cccc(Cl)c2)C1C(=O)OCC (stereo not drawn) | 27.8 µg/mL (≈ 60 µM) | 70.2% | 83% | Dose-dependent effect |
|  |  | CCOC(=O)C1=C(Nc2ccc(C)cc2)C(=O)N(c2ccc(C)cc2)C1C(=O)OCC (stereo not drawn) |  | 13.6% | 34% |  |
|  |  | CCOC(=O)C1=C(Nc2cccc(C)c2)C(=O)N(c2cccc(C)c2)C1C(=O)OCC (stereo not drawn) | 48.4 µg/mL (≈ 115 µM) | 29.3% | 55.5% |  |
| Dose-dependent effect | 47.4 µg/mL (≈ 105 µM) | CCOC(=O)C1=C(Nc2ccc(CC)cc2)C(=O)N(c2ccc(CC)cc2)C1C(=O)OCC (stereo not drawn) | 42.2 µg/mL (≈ 93.7 µM) | 53.2% | 65.8% | Dose-dependent effect |
|  |  | CCOC(=O)C1=C(Nc2ccc(C(=O)OCC)cc2)C(=O)N(c2ccc(C(=O)OCC)cc2)C1C(=O)OCC (stereo not drawn) |  | 37.8% | 44.7% |  |
|  |  | CCOC(=O)C1=C(Nc2cc(C)cc(C)c2)C(=O)N(c2cc(C)cc(C)c2)C1C(=O)OCC (stereo not drawn) |  | 28.9% | 32.5% |  |
|  |  | CCOC(=O)C1=C(Nc2ccc(Cl)cc2)C(=O)N(c2ccc(Cl)cc2)C1C(=O)OCC (stereo not drawn) | 41.6 µg/mL (≈ 89.8 µM) | 20.7% | 68.6% |  |
|  |  | CCOC(=O)C1=C(NC2CC2)C(=O)N(C2CC2)C1C(=O)OCC (stereo not drawn) |  | 11.8% | 26.6% |  |
|  |  | CCOC(=O)C1=C(Nc2cccc(F)c2)C(=O)N(c2cccc(F)c2)C1C(=O)OCC (stereo not drawn) |  | 27.5% | 20.3% |  |
| Dose-dependent effect | 39 µg/mL (≈ 70.6 µM) | CCOC(=O)C1=C(Nc2ccc(Br)cc2)C(=O)N(c2ccc(Br)cc2)C1C(=O)OCC (stereo not drawn) | 38.4 µg/mL (≈ 69.5 µM) | 65.4% | 76.8% | Dose-dependent effect |
| Dose-dependent effect | 48.4 µg/mL (≈ 100 µM) | CCOC(=O)C1=C(Nc2ccc(OCC)cc2)C(=O)N(c2ccc(OCC)cc2)C1C(=O)OCC (stereo not drawn) | 46.6 µg/mL (≈ 96.6 µM) | 53.8% | 63.1% | Dose-dependent effect |
| Dose-dependent effect | 40.2 µg/mL (≈ 88.5 µM) | CCOC(=O)C1=C(Nc2ccc(OC)cc2)C(=O)N(c2ccc(OC)cc2)C1C(=O)OCC (stereo not drawn) | 34.2 µg/mL (≈ 75.3 µM) | 61.4% | 80.8% | Dose-dependent effect |
|  |  | CCOC(=O)C1=C(NC2CCC2)C(=O)N(C2CCC2)C1C(=O)OCC (stereo not drawn) |  | 41.3% | 40.9% |  |
